# RAM inhibit = inhibitors of the yeast RAM network, primary screen, dse1pr::URA3 reporter, 5-FOA selection; hit rate 1.8% among 190,000; AID 868, 2007; S. cerevisiae dse1pr::URA3 reporter, 5-FOA growth OD615, 2 d; analog-sensitive cbk1-as2 kinase mutant strain; inhibition, % at 50 µM;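 active means inhibition above a set limit, 3 SD over mean compound inhibition, cut at about 8.4% in these data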;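 further: inhibition rescues growth on 5-FOA so higher OD means more RAM inhibition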
# Measles CPE = compounds protecting cells from measles virus cytopathic effect, primary screen, measles RdRp inhibitor project, single point, MLSMR library, absorbance | Measles virus-infected cells, CPE protection | protection (pct of control), % at 4 µM | hit rate 1.5% among 140,000; in the data active means protection mostly above about 24%, no sharp cut-off; inactive means mostly below about 26%
# Yeast lifespan up = compounds extending yeast replicative lifespan, primary screen, S. cerevisiae, OD615 | S. cerevisiae growth with nicotinamide; deaD strain in restrictive glucose medium | inhibition of the nicotinamide effect, % at 10 µM | hit rate 0.68% among 130,000 | AID 775, 2007;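 active means inhibition above a set limit, placed 3 SD over the median of all compounds, cut at about 26% in these data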
#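 Assay system: DeaD-strain S. cerevisiae. Medium: CSMM-D glucose medium, restrictive. Reagent: nicotinamide, 1.5 mM, co-present with compound. Compound: 10 µM single point, 0.25% DMSO. Schedule: culture preincubation 4 h, compound exposure 48 h, both 30 °C. Detection: absorbance at 615 nm.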
# Yeast growth inh = growth inhibitors of yeast BB579 in restrictive medium, primary screen, yeast lifespan-shortening project, S. cerevisiae | OD615, 48 h | inhibition, % at 10 µM | hit rate 0.51% among 140,000;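 active means inhibition above a set limit, 3 SD over the mean compound inhibition, cut at about 44% in these data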
#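 Test system: S. cerevisiae DeaD strain BB579 yeast; Medium: restrictive CSMM-D medium; Compound: one dose, 10 µM compound with 0.25% DMSO; Incubation: 4 h cell preincubation, 48 h compound exposure, 30 °C humidified; Signal: OD at 615 nm; Benchmarks: amphotericin B at 10 µg/mL as positive control.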
# A number is an active result; - = inactive; . = not tested or not shown. This is a sample that favours compounds with a hit; in the whole collection about 3.8% have one here.
SMILES,RAM inhibit,Measles CPE,Yeast lifespan up,Yeast growth inh
Cc1ccc(S(=O)(=O)c2ccc(C)cc2)cc1,-,-,57.8,-
C(=C\c1nc(N2CCCC2)c2ccccc2n1)/c1ccccc1,-,-,-,-
COCCN1Cc2cc3cc(C)ccc3nc2SC1=Nc1cccc(OC)c1,-,.,.,.
CCOc1ccc(N(CC(=O)Nc2ccc(OC)cc2)S(C)(=O)=O)cc1,-,48,-,-
Cc1nc(N/N=C/c2ccccn2)sc1C,-,-,-,44
CN=c1scc(-c2ccccc2F)n1/N=C/c1ccc(O)c(O)c1O,-,.,.,.
CCOC(=O)c1nnn(-c2nonc2N)c1CN1CCc2ccccc2C1,-,-,62,-
N#Cc1cnc(NN)nc1,-,.,.,.
COc1ccccc1/C=C(/NC(=O)c1ccc(Cl)cc1Cl)C(=O)O,-,.,.,.
O=S(=O)(c1ccccc1)c1ncc(C(F)(F)F)cc1O,-,.,.,.
Clc1ccc(-c2nnc3n2CCCC3)cc1,-,-,-,-
CCOC(=O)c1ccc(NC(=O)N2CCN(C(=O)c3ccco3)CC2)cc1,-,.,.,.
CCOC(=O)c1cnn(-c2nc(-c3ccccc3F)cs2)c1C(F)(F)F,-,-,-,-
CCOc1cc(NC(=O)c2ccccn2)c(OCC)cc1NC(=O)c1ccccc1,9.7,.,.,.
FC(F)Sc1nc(-c2ccccc2)c(-c2ccccc2)n1C(F)F,-,34.5,-,-
CN1CCc2cc3c(c4c2[C@H]1[C@H](O)c1ccccc1-4)OCO3,-,-,-,62
COc1cccc(N=C2SC(C(=O)Nc3ccccc3F)CC(=O)N2C)c1 (stereo not drawn),-,-,-,-
CNC(=S)N(CCc1ccccc1)Cc1cc2cc(OC)c(OC)cc2[nH]c1=O,-,-,-,-
O=[N+]([O-])c1ccc(-c2cn(-c3ccccc3)c(=S)[nH]2)cc1,10,-,-,-
C=CCN(CC=C)C(=O)C(=O)c1ccn(-c2c(C)csc2C(=O)OC)c1,-,.,.,.
CCOC(=O)c1cnc(-n2nc(C)cc2C)nc1NC,-,-,-,-
COc1ccc(/C=C2\N=C(SC)N(c3ccccc3OC)C2=O)cc1,8.4,.,.,.
COCC(C)n1c(SCC(=O)c2cc(C)n(C)c2C)nc2ccccc2c1=O (stereo not drawn),-,.,.,.
Cc1noc(C)c1CSc1nc2sc3c(c2c(=O)n1C)CCCC3,-,96.1,-,-
COc1ccc(S(=O)(=O)N2CCCCCC2)cc1N(C)S(=O)(=O)c1ccccc1,10,-,-,-
SMILES,RAM inhibit,Measles CPE,Yeast lifespan up,Yeast growth inh
CCOC(=O)c1ccc(NC(=O)CCc2nc(-c3ccccc3)no2)cc1,9.5,-,-,-
O=C(CNC(=O)c1ccncc1)N/N=C/c1cc(Br)ccc1O,-,-,-,-
COc1ccc([N+](=O)[O-])cc1NC(=O)Cn1ccc(C(F)(F)F)n1,-,.,.,.
COc1cccc(CCc2nnc(CCC(=O)N3CCN(Cc4ccccn4)CC3)o2)c1,-,.,.,.
CCOC(=O)c1sc(NC(=O)c2cccc(S(=O)(=O)N(CC)CC)c2)cc1C,10.5,-,-,-
O=C(CSc1ccccc1C(=O)O)NCc1ccco1,-,-,-,-
CCCn1c(C)cc(C(=O)COc2ccc(S(=O)(=O)N(CC)CC)cc2[N+](=O)[O-])c1C,8.4,-,-,-
CC(C)N=c1scc(-c2cccs2)n1/N=C/c1ccc(O)c(O)c1O,-,-,-,96
CCOC(=O)C1=C(c2ccccc2)N=c2s/c(=C\c3ccco3)c(=O)n2C1c1cccs1 (stereo not drawn),-,-,-,-
CCc1ccc(NC(=O)C2(c3ccccc3)CC2(Cl)Cl)cc1 (stereo not drawn),8.5,-,-,-
CCOC(=O)c1nn(-c2cccc(OC)c2)c2nc(CC)c(C#N)c(=O)n12,8.4,-,-,-
CCN(CC)S(=O)(=O)c1ccc(=O)[nH]c1,-,.,.,.
O=C(Cc1cccs1)N1CCN=C1SCc1ccc(Br)cc1,-,.,.,.
O=C(COC(=O)c1ccccc1Nc1ccccc1)c1ccccc1,9.8,-,-,-
COc1ccc(CN2C(=O)c3ccccc3C(/C=N/OCc3ccc(Cl)cc3)C2=O)cc1 (stereo not drawn),10,-,-,-
CC(C)(C)SCCNC(=O)c1ccc(Cl)c([N+](=O)[O-])c1,-,-,-,-
Cc1ccc(NC(=O)C2C(c3ccccc3)C=CC(c3ccccc3)C2C(=O)O)cc1 (stereo not drawn),-,27,30,-
O=C(NC1CCCCCC1)c1cccc(COCC(F)(F)F)c1,-,36,.,-
COc1cc(-n2c(N)c(C(=O)NCc3ccco3)c3nc4ccccc4nc32)cc(OC)c1OC,11.0,-,-,-
CCC(=O)NC(=S)Nc1ccc(NC(=O)c2ccco2)c(OC)c1,-,-,-,-
Cc1ccc2nc(N3C(=O)C(O)=C(C(=O)c4ccco4)C3c3cccs3)sc2c1 (stereo not drawn),-,-,61,-
COC(=O)c1ccc(C)c(NC(=O)CN(c2ccccc2)S(=O)(=O)N(C)C)c1,-,.,.,.
COc1ccc([C@@H]2[C@@H](C(=O)C(C)(C)C)N3N=Cc4ccccc4[C@@H]3C23C(=O)OC(C)(C)OC3=O)cc1OC,-,-,-,-
O=C1NCCCc2c1oc1ccc(O)cc21,-,-,-,-
Cc1ccccc1-c1nn(-c2ccc(F)cc2F)cc1CNCCCN(C)C,-,.,.,.
SMILES,RAM inhibit,Measles CPE,Yeast lifespan up,Yeast growth inh
O=C(c1ccccc1)c1nn(-c2ccccc2)c(=O)cc1C(F)(F)F,-,-,-,-
CC(C)CN(CC(C)C)C(=O)CCCC(=O)N(CC(C)C)CC(C)C,-,-,-,-
CCC(=O)NC(c1cccs1)c1ccc2cccnc2c1O (stereo not drawn),-,.,.,.
CCC1SC2=NC(C)=C(C(=O)OCCOC)C(/C=C/c3ccccc3OC)N2C1=O (stereo not drawn),-,54,-,-
CCOc1cc(C(=O)N(C)Cc2cc3ccccc3[nH]c2=O)cc(OCC)c1OCC,8.8,64.0,-,-
Cc1cc(S(=O)(=O)NCC(c2ccccc2)c2ccccc2)ccc1-n1cnnn1,-,23.2,-,-
CNc1nc(-c2ccccn2)nnc1-c1ccccc1,-,-,-,-
COc1ccc(CNC(=O)NC(C)(C)c2cccc(C(C)(C)NC(=O)NCc3ccc(OC)cc3)c2)cc1,-,-,-,-
O=C(NNC(=O)c1sccc1-n1cccc1)Nc1ccc(F)cc1,-,.,.,.
COc1ccccc1N1CCN(C(CNS(=O)(=O)c2ccccc2)c2cccnc2)CC1 (stereo not drawn),-,33,-,-
COc1ccc(N2CCN(c3oc(COc4ccccc4)nc3C#N)CC2)cc1,10.3,-,-,-
CC(C)CCNC(=O)CCSCCC(=O)NCCC(C)C,-,-,-,-
CCCCn1[nH]c(-c2ccccc2)cc1=O,-,-,32,-
O=C(CSc1nnc2ccccn12)Nc1nsc(-c2ccccc2)n1,-,27.0,-,-
CCCCC(=O)Nc1ccc2oc(-c3ccncc3)nc2c1,-,-,-,-
NC(N)=NS(=O)(=O)c1ccc(NC(=S)NC(=O)c2ccc3c(c2)OCO3)cc1,9.1,.,.,.
O=c1cc(N2CCCCC2)c(-c2ccccc2)n[nH]1,-,.,.,.
CC1=Nc2nc(N3CCCCC3)c(C#N)c3c4c(nc(c23)N1)N(c1ccc(C(C)C)cc1)C(=O)C4,9.3,-,-,-

# Screens from PubChem BioAssay.
